In series [1] the test system is Human immunodeficiency virus 1. As to the kind of experiment: Antiviral activity against 0.001 MOI wild type Human immunodeficiency virus 1 NL4-3 infected in human MT4 cells assessed as inhibition of viral replication measured 4 days post infection by ELISA. Conditions: Human immunodeficiency virus 1, NL4-3, MT4, 96 h. It counts as functional, organism-based. Summed up:
(§1)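 Mutations introduced into pNL4-3 by site-directed mutagenesis. MT4 cells infected with wild-type NL4-3 or resistant variant at 0.001 TCID50/cell in presence of graded compound concentrations. Supernatant p24 measured by ELISA on day 4 post-infection. IC50 is the concentration reducing p24 by 50%, reported as mean ± SD with the number of tests given per value.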

The test system of a further series is MT4. The series can be described thus: Cytotoxicity against human MT4 cells for 4 days. Conditions: mt4, 96 h. It counts as cell-based. The gist of the method:
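MT4 cells cultured with various compound concentrations for 4 days. Viability read by a CytoTox-Glo luminescent cytotoxicity assay. CC50 is the concentration reducing viable cells by 50%.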

Series [2] concerns Human immunodeficiency virus 1. The series can be described thus: Antiviral activity against 0.001 MOI bevirimat-resistant Human immunodeficiency virus 1 NL4-3 harboring gag V370A mutant infected in human MT4 cells assessed as inhibition of viral replication measured 4 days post infection by ELISA. The following applies: Human immunodeficiency virus 1, NL4-3, MT4, 96 h. It counts as functional, organism-based. Summed up:
as §1

The structures appear in SMILES notation. pIC50: −log10 of the molar value. Bounds are passed on as bounds.

For orientation: pIC50 means the IC50 on a negative log10 scale, so that one unit is a factor of ten. As a reminder, the CC50 is the concentration that lowers cell viability or growth by half. Read a high CC50 as better tolerance by the cells. Consider `C=C(C)[C@@H]1CC[C@]2(C(=O)NCCCCCCCCC(=O)NCC(=O)O)CC[C@]3(C)[C@H](CC[C@@H]4[C@@]5(C)CC[C@H](OC(=O)CC(C)(C)C(=O)O)C(C)(C)[C@@H]5CC[C@]43C)[C@@H]12`, for which the pIC50 in series [1] is 7.40; in series [2], 6.32. The compound further displayed a CC50 in the series with MT4 above 10000 nM.

With `C=C(C)[C@@H]1CC[C@]2(C(=O)NCCCCCCCCCNC(=O)CNC(=O)OC(C)(C)C)CC[C@]3(C)[C@H](CC[C@@H]4[C@@]5(C)CC[C@H](OC(=O)CC(C)(C)C(=O)O)C(C)(C)[C@@H]5CC[C@]43C)[C@@H]12`, the negative logarithm of the IC50 (pIC50) is 7.70 in series [1] and 5.98 in series [2]. Further, the CC50 in the series with MT4 is above 10000 nM.

On to `C=C(C)[C@@H]1CC[C@]2(C(=O)NCCCCCCCCC(=O)N[C@@H](C)C(=O)OC)CC[C@]3(C)[C@H](CC[C@@H]4[C@@]5(C)CC[C@H](OC(=O)CC(C)(C)C(=O)O)C(C)(C)[C@@H]5CC[C@]43C)[C@@H]12`, for which the pIC50 in series [1] is 8.00; in series [2] it was 6.38. In the series with MT4, this compound came in with a cytotoxic concentration (CC50) above 10000 nM.

As for `C=C(C)[C@@H]1CC[C@]2(C(=O)NCCCCCCCCC(=O)NCCC#N)CC[C@]3(C)[C@H](CC[C@@H]4[C@@]5(C)CC[C@H](OC(=O)CC(C)(C)C(=O)O)C(C)(C)[C@@H]5CC[C@]43C)[C@@H]12`, the pIC50 in series [1] was 6.82; in series [2] it was 6.48. This compound returned a CC50 in the series with MT4 above 10000 nM.

In the case of `C=C(C)[C@@H]1CC[C@]2(C(=O)NCCCCCCCCC(=O)N[C@@H](CCC(=O)OC)C(=O)OC)CC[C@]3(C)[C@H](CC[C@@H]4[C@@]5(C)CC[C@H](OC(=O)CC(C)(C)C(=O)O)C(C)(C)[C@@H]5CC[C@]43C)[C@@H]12`, the negative logarithm of the IC50 (pIC50) was 6.74 in series [1] and 5.67 in series [2]. The cytotoxic concentration (CC50) in the series with MT4 is above 10000 nM.

Regarding `C=C(C)[C@@H]1CC[C@]2(C(=O)NCCCCCCCCC(=O)N(C)CC#N)CC[C@]3(C)[C@H](CC[C@@H]4[C@@]5(C)CC[C@H](OC(=O)CC(C)(C)C(=O)O)C(C)(C)[C@@H]5CC[C@]43C)[C@@H]12`, the pIC50 in series [1] is 7.40; in series [2], 5.68. The CC50 in the series with MT4 is above 10000 nM.

With `C=C(C)[C@@H]1CC[C@]2(C(=O)NCCCCCCCCNC(=O)[C@@H]3CCCN3C(=O)OC(C)(C)C)CC[C@]3(C)[C@H](CC[C@@H]4[C@@]5(C)CC[C@H](OC(=O)CC(C)(C)C(=O)O)C(C)(C)[C@@H]5CC[C@]43C)[C@@H]12`, the negative logarithm of the IC50 (pIC50) was 7.40 in series [1] and 6.02 in series [2]. In the series with MT4, this compound had a CC50 above 10000 nM.

Consider `C=C(C)[C@@H]1CC[C@]2(C(=O)N3CCN(CCCCC(=O)O)CC3)CC[C@]3(C)[C@H](CC[C@@H]4[C@@]5(C)CC[C@H](OC(=O)CC(C)(C)C(=O)O)C(C)(C)[C@@H]5CC[C@]43C)[C@@H]12`, for which the pIC50 is 8.22 in series [1] and below 5.48 in series [2]. In the series on MT4, the half-maximal cytotoxic concentration (CC50) is above 10000 nM.

With `C=C(C)[C@@H]1CC[C@]2(C(=O)NCCCCCCCC(=O)N[C@@H](CCC(N)=O)C(=O)OC)CC[C@]3(C)[C@H](CC[C@@H]4[C@@]5(C)CC[C@H](OC(=O)CC(C)(C)C(=O)O)C(C)(C)[C@@H]5CC[C@]43C)[C@@H]12`, the pIC50 in series [1] is 7.30; in series [2], below 5.30. Moreover, in the series on MT4, the half-maximal cytotoxic concentration (CC50) is above 10000 nM.

In the case of `C=C(C)[C@@H]1CC[C@]2(C(=O)NCCCCCCCCC(=O)NCC#N)CC[C@]3(C)[C@H](CC[C@@H]4[C@@]5(C)CC[C@H](OC(=O)CC(C)(C)C(=O)O)C(C)(C)[C@@H]5CC[C@]43C)[C@@H]12`, the pIC50 in series [1] was 7.52; in series [2], 6.34. In the series on MT4, this compound registered a CC50 of 6490 nM.

As to `C=C(C)[C@@H]1CC[C@]2(C(=O)NCCCCCCCCCNC(=O)[C@H](C)NC(=O)OC(C)(C)C)CC[C@]3(C)[C@H](CC[C@@H]4[C@@]5(C)CC[C@H](OC(=O)CC(C)(C)C(=O)O)C(C)(C)[C@@H]5CC[C@]43C)[C@@H]12`, the pIC50 in series [1] was 7.30; in series [2] it was 5.80. In the series with MT4, this compound came in with a cytotoxic concentration (CC50) above 10000 nM.

Source of the values: ChEMBL document CHEMBL2321690, “New betulinic acid derivatives for bevirimat-resistant human immunodeficiency virus type-1” (J Med Chem, 2013).
